From ChEMBL document CHEMBL4346670, “Discovery of Novel Janus Kinase (JAK) and Histone Deacetylase (HDAC) Dual Inhibitors for the Treatment of Hematological Malignancies” (J Med Chem, 2019) come the findings set out here.

Test [1] has as its target Histone deacetylase 2 (Homo sapiens, UniProt Q92769). The test can be described thus: Inhibition of HDAC2 (unknown origin) using Boc-Lys(acetyl)-AMC as substrate preincubated for 5 mins followed by substrate addition and measured after 30 mins by fluorescence assay.
For test [2], the target named is Calcium/calmodulin-dependent protein kinase type 1 (Homo sapiens) (UniProt Q14012). The test can be described thus: Inhibition of recombinant human CAMK1alpha at 20 nM using CREBtide as substrate measured after 30 mins by LANCE assay relative to control. The method, boiled down: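 Single-concentration screen within an 85-kinase panel run by a contract lab, with each compound tested at 20 nM and 200 nM. Human recombinant enzymes were used. Activity was quantified as phosphorylation of a peptide substrate read by LANCE time-resolved detection, and inhibition was expressed relative to control, using the same format as the JAK assay.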

Test [3] concerns HEL. The test can be described thus: Antiproliferative activity against HEL cells harboring JAK2 V617F mutant assessed as reduction in cell viability after 48 hrs by MTT assay. It is filed as functional, cell-based. Particulars: Homo sapiens. A general note: Formazan colour is commonly taken as a measure of viable cells.
Test [4] addresses T1, Histone deacetylase 8 (Homo sapiens, UniProt Q9BY41).
T1 sequence (Q9BY41 whole entry): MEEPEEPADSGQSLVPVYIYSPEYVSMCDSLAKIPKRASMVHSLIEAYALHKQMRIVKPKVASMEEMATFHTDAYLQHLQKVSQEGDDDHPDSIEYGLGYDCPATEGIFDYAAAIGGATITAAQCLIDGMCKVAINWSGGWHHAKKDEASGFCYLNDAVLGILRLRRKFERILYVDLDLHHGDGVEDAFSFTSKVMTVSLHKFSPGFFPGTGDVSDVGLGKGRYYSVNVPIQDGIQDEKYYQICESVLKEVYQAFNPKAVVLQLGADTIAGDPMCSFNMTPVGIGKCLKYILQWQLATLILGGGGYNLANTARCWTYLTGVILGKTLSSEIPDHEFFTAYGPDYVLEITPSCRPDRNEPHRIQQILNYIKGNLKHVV
The test can be described thus: Inhibition of HDAC8 (unknown origin) using Boc-Lys(trifluoroacetyl)-AMC as substrate preincubated for 5 mins followed by substrate addition and measured after 30 mins by fluorescence assay.

In test [5] the target is Histone deacetylase. The test can be described thus: Inhibition of HDAC in human HeLa nuclear extract using Boc-Lys(acetyl)-AMC as substrate preincubated for 5 mins followed by substrate addition and measured after 30 mins by fluorescence assay. Format: cell-based.
The subject of test [6] is Jurkat. The test can be described thus: Antiproliferative activity against human Jurkat cells assessed as reduction in cell viability after 48 hrs by MTT assay. It is filed as functional, cell-based.
In test [7] the test system is HEL. The test can be described thus: Induction of apoptosis in HEL cells assessed as early apoptotic cells at 1 uM after 24 hrs by Annexin-V/propidium iodide staining-based flow cytometric analysis (reference value: 12.5%). It is filed as functional, Homo sapiens. Background: Flow cytometry measures light scatter and fluorescence of single cells or particles in a stream.

For test [8], the system named is K562. The test can be described thus: Induction of apoptosis in human K562 cells assessed as late apoptotic cells at 1 uM after 24 hrs by Annexin-V/propidium iodide staining-based flow cytometric analysis (reference value: 5.87%). It is filed as functional.
The target of test [9] is Mitogen-activated protein kinase 8 (Homo sapiens) (UniProt P45983). The test can be described thus: Inhibition of recombinant human JNK1 at 200 nM using Ulight-CFFKNIVTPRTPPPSQGK-amide as substrate measured after 60 mins by LANCE method relative to control. An outline of the steps:
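Part of an 85-kinase selectivity panel run by a contract lab, with the test compound at 20 nM and at 200 nM. Each human recombinant kinase's phosphorylation of its peptide substrate was measured following the JAK assay method. Activity is given as percent inhibition.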
On the technique in general: In TR-FRET formats the signal depends on donor and acceptor labels being close together.

Test [10] concerns K562. The test can be described thus: Induction of apoptosis in human K562 cells assessed as early apoptotic cells at 1 uM after 24 hrs by Annexin-V/propidium iodide staining-based flow cytometric analysis (reference value: 7.55%). Format: functional.
Test [11] concerns HEL. The test can be described thus: Induction of apoptosis in HEL cells assessed as late apoptotic cells at 1 uM after 24 hrs by Annexin-V/propidium iodide staining-based flow cytometric analysis (reference value: 0.023%). It is filed as functional, Homo sapiens.
The subject of test [12] is HEL. The test can be described thus: Induction of apoptosis in HEL cells assessed as necrotic apoptotic cells at 1 uM after 24 hrs by Annexin-V/propidium iodide staining-based flow cytometric analysis (reference value: 0.011%). Format: functional, Homo sapiens.
For test [13], the system named is K562. The test can be described thus: Induction of apoptosis in human K562 cells assessed as necrotic apoptotic cells at 1 uM after 24 hrs by Annexin-V/propidium iodide staining-based flow cytometric analysis (reference value: 0.827%). Format: functional.
Test [14] relates to K562. The test can be described thus: Induction of apoptosis in human K562 cells assessed as viable cells at 1 uM after 24 hrs by Annexin-V/propidium iodide staining-based flow cytometric analysis (reference value: 85.7%). It is filed as functional. The note with it: Homo sapiens, K562, 24 h; read-out: Activity.
Test [15] concerns the target T2, Tyrosine-protein kinase JAK3 (Homo sapiens, UniProt P52333).
T2 sequence (P52333 whole entry): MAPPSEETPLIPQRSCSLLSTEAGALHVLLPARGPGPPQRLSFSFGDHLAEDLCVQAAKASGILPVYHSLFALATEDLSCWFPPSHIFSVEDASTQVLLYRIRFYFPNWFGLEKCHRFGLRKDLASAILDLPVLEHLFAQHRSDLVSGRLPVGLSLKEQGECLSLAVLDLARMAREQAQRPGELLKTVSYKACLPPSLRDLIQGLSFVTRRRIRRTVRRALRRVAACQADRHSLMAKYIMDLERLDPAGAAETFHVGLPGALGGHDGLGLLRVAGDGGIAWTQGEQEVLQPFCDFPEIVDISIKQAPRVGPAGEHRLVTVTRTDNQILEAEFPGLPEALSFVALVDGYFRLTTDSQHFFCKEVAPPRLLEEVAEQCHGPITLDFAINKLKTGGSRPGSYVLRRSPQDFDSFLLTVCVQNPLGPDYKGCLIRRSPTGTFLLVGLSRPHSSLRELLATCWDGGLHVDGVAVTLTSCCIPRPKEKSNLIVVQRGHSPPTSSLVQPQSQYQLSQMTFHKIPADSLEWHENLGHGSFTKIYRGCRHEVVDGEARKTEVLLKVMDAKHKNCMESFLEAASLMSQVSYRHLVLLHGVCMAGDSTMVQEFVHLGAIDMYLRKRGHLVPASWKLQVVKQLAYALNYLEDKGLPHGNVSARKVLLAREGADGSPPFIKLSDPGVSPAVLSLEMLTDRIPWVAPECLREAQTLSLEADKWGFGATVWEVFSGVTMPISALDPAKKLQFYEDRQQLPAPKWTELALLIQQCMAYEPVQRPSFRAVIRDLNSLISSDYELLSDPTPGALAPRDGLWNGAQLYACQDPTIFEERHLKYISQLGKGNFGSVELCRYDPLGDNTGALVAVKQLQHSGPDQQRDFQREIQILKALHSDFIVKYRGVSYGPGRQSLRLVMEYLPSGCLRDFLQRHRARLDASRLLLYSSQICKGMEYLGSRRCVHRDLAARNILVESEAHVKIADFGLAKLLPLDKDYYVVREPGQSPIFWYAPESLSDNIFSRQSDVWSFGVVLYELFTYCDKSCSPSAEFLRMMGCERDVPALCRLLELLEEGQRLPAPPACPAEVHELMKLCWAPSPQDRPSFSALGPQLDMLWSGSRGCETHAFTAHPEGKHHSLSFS
The test can be described thus: Inhibition of recombinant human JAK3 using Ulight-CAGAGAIETDKEYYTVKD as substrate measured after 60 mins by LANCE assay.

Sequence of Histone deacetylase 2 (Q92769 whole entry): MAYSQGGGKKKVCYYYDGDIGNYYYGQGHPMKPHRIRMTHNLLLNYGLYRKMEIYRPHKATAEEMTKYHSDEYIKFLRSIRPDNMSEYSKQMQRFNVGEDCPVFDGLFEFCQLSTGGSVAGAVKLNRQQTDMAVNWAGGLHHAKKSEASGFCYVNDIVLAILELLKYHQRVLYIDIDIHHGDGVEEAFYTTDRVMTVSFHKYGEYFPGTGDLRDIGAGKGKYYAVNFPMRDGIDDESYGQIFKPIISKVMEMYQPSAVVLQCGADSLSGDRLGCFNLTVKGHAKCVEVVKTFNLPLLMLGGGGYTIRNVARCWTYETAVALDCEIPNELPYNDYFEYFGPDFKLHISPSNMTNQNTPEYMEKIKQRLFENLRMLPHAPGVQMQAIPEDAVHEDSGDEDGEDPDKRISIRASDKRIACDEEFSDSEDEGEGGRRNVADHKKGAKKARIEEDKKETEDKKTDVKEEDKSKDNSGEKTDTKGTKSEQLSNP
Sequence of Mitogen-activated protein kinase 8 (Homo sapiens) (P45983 whole entry): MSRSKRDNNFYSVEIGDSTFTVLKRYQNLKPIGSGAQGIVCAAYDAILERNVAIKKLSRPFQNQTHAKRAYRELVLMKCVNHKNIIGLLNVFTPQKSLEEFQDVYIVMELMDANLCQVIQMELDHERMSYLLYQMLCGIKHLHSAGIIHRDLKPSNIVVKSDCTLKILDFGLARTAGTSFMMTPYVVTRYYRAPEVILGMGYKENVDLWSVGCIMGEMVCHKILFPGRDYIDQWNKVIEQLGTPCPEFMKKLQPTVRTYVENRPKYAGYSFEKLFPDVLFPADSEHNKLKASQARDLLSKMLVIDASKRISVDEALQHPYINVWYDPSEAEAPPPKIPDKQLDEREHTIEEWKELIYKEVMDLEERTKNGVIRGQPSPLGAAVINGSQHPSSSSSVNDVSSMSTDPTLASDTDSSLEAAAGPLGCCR
Sequence of Calcium/calmodulin-dependent protein kinase type 1 (Homo sapiens) (Q14012 whole entry, looked up): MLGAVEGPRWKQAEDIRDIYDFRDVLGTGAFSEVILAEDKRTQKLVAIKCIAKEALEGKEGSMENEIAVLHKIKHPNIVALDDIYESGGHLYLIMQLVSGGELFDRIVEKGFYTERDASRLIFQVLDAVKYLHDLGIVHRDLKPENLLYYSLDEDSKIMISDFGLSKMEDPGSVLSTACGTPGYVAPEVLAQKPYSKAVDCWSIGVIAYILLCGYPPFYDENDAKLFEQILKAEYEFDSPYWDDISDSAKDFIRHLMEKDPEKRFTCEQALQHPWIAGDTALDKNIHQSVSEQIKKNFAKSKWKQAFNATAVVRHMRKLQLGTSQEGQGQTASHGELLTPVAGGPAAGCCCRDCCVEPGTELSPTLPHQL

In general, IC50 refers to the concentration at which inhibition is half-maximal. For orientation: inhibition means how much of the control response was suppressed. As for `O=C(CCCCCn1cc(Nc2ncc(Cl)c(Nc3ccc(Cl)cc3)n2)cn1)NO`, the IC50 stood at 120 nM in test [1]; 90 nM in test [3]; 2470 nM in test [4]; 2 nM in test [5]; 60 nM in test [6]; 7.4 nM in test [15]. The values for the inhibition in test [2] and in test [9] were 2% and 13%, respectively. The Activity was 27.8% in test [7]; 46.9% in test [8]; 34.4% in test [10]; 60% in test [11]; 7.97% in test [12]; 1.07% in [13]. The viability at 1 µM in [14] is 17.6%.
Regarding `O=C(CCCCCCn1cc(Nc2ncc(Cl)c(Nc3cccc(Cl)c3)n2)cn1)NO`, the IC50 in test [1] amounted to 130 nM; in test [3], 140 nM; in test [4], 840 nM; in test [5] it was 20 nM; in test [6], 100 nM; in test [15], 3.3 nM. Further, the Activity in test [7] amounted to 22.8%; in test [8] it was 30%; in [10], 15.3%; in [11], 68.7%; in test [12] it was 2.58%; in test [13], 1.14%. Also, the viability at 1 µM in [14] was determined as 53.6%.
